Results reported in ChEMBL document CHEMBL1136508, “[3H]-methoxymethyl-MTEP and [3H]-methoxy-PEPy: potent and selective radioligands for the metabotropic glutamate subtype 5 (mGlu5) receptor” (Bioorg Med Chem Lett, 2003).

Assays:
[1] = Lipophilicity (Log D) was determined; type: physicochemical; settings: octanol/water
Summary of the method: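 LogD was determined by an HPLC method.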

[2] = target: Metabotropic glutamate receptor 5 (Rattus norvegicus, UniProt P31424); test: Binding affinity towards mGlu5 receptors in rat brain membranes was evaluated; type: cell membranes
Summary of the method: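 Displacement of [3H]-methoxy-PEPy (specific activity 67.6 Ci/mmol) binding to rat brain membranes, incubated at room temperature (equilibrium within 60 min). Nonspecific binding was defined with an unlabelled mGlu5 antagonist as cold displacer. Concentration–response curves gave IC50 values.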

[3] = target: T1, Metabotropic glutamate receptor 5 (Homo sapiens, UniProt P41594); test: In vitro functional potency using an automated assay employing LtK-cells stably expressing human recombinant mGlu5 receptor by measuring changes in cytosolic [Ca2+] concentration
Summary of the method: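 Ltk- cells stably expressing recombinant human mGlu5 were loaded with fura-2. Glutamate-evoked rises in cytosolic Ca2+ were read by fluorescence. Concentration–response curves used 12 concentrations in duplicate wells, from two or more separate experiments.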

[4] = target: T1, Metabotropic glutamate receptor 5; test: Binding affinity towards human mGlu5 receptors expressed in LtK-cells; type: cell-based

T1 sequence (P41594 whole entry): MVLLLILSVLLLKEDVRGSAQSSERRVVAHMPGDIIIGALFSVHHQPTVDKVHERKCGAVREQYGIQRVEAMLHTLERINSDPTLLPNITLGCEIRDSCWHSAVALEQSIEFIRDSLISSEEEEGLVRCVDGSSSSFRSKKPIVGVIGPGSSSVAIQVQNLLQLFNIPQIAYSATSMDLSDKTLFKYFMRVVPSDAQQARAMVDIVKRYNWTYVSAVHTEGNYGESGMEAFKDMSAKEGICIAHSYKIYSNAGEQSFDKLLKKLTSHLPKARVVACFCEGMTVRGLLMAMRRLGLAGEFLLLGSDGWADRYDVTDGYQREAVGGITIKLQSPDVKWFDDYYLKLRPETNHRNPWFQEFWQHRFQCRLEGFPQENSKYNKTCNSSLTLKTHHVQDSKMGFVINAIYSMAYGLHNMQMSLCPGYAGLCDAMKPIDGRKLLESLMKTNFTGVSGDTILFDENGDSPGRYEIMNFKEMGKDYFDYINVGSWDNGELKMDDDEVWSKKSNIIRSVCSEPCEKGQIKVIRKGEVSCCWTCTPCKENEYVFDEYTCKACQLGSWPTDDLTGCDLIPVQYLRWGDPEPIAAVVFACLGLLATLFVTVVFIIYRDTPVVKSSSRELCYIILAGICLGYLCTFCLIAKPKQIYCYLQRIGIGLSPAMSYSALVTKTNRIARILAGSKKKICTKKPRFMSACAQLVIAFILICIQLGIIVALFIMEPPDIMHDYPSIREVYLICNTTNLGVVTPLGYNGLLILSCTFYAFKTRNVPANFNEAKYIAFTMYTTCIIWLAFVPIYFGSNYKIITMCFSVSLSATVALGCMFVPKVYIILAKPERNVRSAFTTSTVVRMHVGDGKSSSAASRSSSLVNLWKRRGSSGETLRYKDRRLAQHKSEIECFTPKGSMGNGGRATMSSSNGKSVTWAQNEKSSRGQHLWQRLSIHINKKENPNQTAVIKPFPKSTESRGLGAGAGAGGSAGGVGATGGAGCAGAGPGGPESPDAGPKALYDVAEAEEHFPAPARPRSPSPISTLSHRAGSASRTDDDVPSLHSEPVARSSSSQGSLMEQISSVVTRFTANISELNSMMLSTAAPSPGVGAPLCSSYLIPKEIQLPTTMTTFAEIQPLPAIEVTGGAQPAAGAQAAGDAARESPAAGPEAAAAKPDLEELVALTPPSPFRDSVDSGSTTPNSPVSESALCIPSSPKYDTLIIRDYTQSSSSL
Sequence of Metabotropic glutamate receptor 5 (Rattus norvegicus, UniProt P31424) (P31424 whole entry): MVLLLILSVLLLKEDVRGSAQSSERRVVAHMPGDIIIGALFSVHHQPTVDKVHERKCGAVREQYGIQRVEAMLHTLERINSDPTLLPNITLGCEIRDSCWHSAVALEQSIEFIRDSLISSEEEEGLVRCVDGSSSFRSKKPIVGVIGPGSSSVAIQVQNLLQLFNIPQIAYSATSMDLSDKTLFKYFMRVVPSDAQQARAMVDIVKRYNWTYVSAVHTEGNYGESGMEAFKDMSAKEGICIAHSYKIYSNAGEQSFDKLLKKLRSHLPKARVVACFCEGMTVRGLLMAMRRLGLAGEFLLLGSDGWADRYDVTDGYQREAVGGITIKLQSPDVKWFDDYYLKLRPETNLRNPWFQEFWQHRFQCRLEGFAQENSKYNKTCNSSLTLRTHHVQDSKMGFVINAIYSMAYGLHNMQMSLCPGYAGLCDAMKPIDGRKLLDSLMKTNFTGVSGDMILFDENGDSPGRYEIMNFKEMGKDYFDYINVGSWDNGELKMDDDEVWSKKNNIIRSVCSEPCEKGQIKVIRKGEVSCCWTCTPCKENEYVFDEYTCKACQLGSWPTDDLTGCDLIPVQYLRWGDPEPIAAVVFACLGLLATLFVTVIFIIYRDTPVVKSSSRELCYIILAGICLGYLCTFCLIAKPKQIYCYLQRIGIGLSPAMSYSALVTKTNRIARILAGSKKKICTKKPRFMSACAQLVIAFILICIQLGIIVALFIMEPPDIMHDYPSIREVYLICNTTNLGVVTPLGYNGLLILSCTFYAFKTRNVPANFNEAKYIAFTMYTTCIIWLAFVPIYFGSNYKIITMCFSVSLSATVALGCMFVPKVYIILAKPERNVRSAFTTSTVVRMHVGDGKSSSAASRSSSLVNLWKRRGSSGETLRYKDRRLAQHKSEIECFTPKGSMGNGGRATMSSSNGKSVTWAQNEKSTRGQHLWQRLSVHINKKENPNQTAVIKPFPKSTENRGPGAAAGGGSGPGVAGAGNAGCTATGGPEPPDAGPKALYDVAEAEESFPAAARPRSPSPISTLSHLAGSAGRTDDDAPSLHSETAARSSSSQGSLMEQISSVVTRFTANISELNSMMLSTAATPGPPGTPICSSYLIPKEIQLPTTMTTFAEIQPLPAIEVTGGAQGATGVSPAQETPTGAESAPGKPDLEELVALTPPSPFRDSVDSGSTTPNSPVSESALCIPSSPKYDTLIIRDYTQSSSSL

| Structure (SMILES) | logD [1] | IC50 [2] [nM] | IC50 [3] [nM] | IC50 [4] [nM] |
| --- | --- | --- | --- | --- |
| Cc1cncc(C#Cc2csc(C)n2)c1 | 2.5 | – | – | – |
| [3H]C([3H])([3H])Oc1cncc(C#Cc2ccccn2)c1 | 2.25 | 12 | 1 | – |
| [3H]C([3H])([3H])OCc1cncc(C#Cc2csc(C)n2)c1 | 2.4 | – | 7 | 47 |
| COCc1cncc(C#Cc2ccccn2)c1 | 2 | – | 19 | – |
